From paper PMC4629109 (Acta Pharmaceutica Sinica. B, 2014)
≈ marks a conversion by molar mass, not a printed value.

Tests used:
[1] = Transport across ARPE-19 monolayer cells; type: in vitro ADME; settings: human
Procedure, shortened: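 ARPE-19 cells were seeded at 2.5×10⁵ cells/insert on 12-well 0.4 μm polycarbonate Transwells and used once TEER reached 150 Ω. After two HBSS rinses, 100 μmol/L compound in 37 °C HBSS was added apically. Basolateral samples were taken at 30, 60, 120, 240 and 360 min with replacement and analysed by HPLC. Papp=(ΔQ/Δt)/(A×C0), with A 1.12 cm², n=3. The ratio is Papp test/Papp fluorescein; a competition set used 24 h pre-incubation with 10 mmol/L taurine.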

Solubility study = type: physicochemical; settings: doubly distilled water, 25 °C, thermodynamic from solid
Procedure, shortened: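 Excess solid was placed in doubly distilled water and shaken at 100 times/min at 25 °C for 24 h. It then stood a further 24 h at 25 °C and was centrifuged. The supernatant was assayed by HPLC on a Polar-RP column at 35 °C, with UV at 230 nm and pH 2.5 phosphate buffer/acetonitrile.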

hRMECs = test: Cellular internalization by confocal scanning microscopy; type: cell-based, human; settings: 100 μmol/L, 37 °C
Procedure, shortened: (§1)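 Cells were seeded on confocal dishes at 5×10³ cells/well and grown 24 h at 37 °C. They were then exposed to 100 μmol/L test compound or fluorescein for 2 h or 6 h, and washed three times with HBSS. Intracellular fluorescence was imaged by laser scanning confocal microscopy, with excitation at 488 nm for fluorescein and 405 nm for the conjugate.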

[2] = Transport across hRMECs monolayer cells; type: in vitro ADME; settings: human
Procedure, shortened: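 hRMEC monolayers were grown on 24-well 0.4 μm polycarbonate Transwells and used at TEER 200 Ω. After rinsing, 100 μmol/L compound in 37 °C HBSS was added apically. Basolateral samples were taken at 30, 60, 120, 240 and 360 min with replacement and analysed by HPLC (UV 230 nm). Papp=(ΔQ/Δt)/(A×C0), with A 0.33 cm², n=3. The ratio is Papp test/Papp fluorescein; a competition set used 24 h pre-incubation with 10 mmol/L taurine in both chambers.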

ARPE-19 = test: Cellular internalization by confocal scanning microscopy; type: cell-based; settings: ARPE-19, 100 μmol/L, 37 °C
Procedure, shortened: as §1

[3] = n-octanol/water partition coefficient, shake flask method; type: physicochemical
Procedure, shortened: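 Shake-flask method: n-octanol and water were mutually presaturated (24 h shaking, 4000 rpm 10 min). The compound was dissolved in water-saturated octanol and mixed with an equal volume of octanol-saturated water. The mixture was shaken at 100 times/min at 25 °C for 24 h and centrifuged at 4000 rpm for 10 min. Both phases were diluted and quantified by HPLC (UV 230 nm), and P was calculated as C(oil)/C(water).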

SMILES: O=C1OC2(c3ccc(O)cc3Oc3cc(O)ccc32)c2ccccc21 [Fluorescein]
- Papp at 360 min, 100 μmol/L [1]: 5.56 ± 0.8 ×10⁻⁶ cm/s
- solubility at 24 h (Solubility study): 6.75 µg/mL (≈ 20.3 µM)
- intracellular fluorescence (cellular uptake) (hRMECs; 2 h): strong fluorescence
- intracellular fluorescence (cellular retention) (hRMECs; 6 h): almost no fluorescein was observed
- Papp at 360 min, 100 μmol/L [2]: 7.23 ± 0.92 ×10⁻⁶ cm/s
- intracellular fluorescence (cellular uptake) (ARPE-19; 2 h): strong fluorescence
- intracellular fluorescence (cellular retention) (ARPE-19; 6 h): almost no fluorescein was observed
- logP at 24 h [3]: 1.55
